Test results: ChEMBL document CHEMBL4813987, “Membrane active 7-thiazoxime quinolones as novel DNA binding agents to decrease the genes expression and exert potent anti-methicillin-resistant Staphylococcus aureus activity” (Eur J Med Chem, 2021)
Activity calls are given as the source filed them. No cut-off for these calls is given here.

What was measured:
Pseudomonas aeruginosa [1] = experiment: Antibacterial activity against Pseudomonas aeruginosa ATCC 27853 assessed as reduction in microbial growth by two fold microdilution method; format: functional
Pseudomonas aeruginosa [2] = experiment: Antibacterial activity against Pseudomonas aeruginosa assessed as reduction in microbial growth by two fold microdilution method; format: functional
Acinetobacter baumannii = experiment: Antibacterial activity against Acinetobacter baumannii assessed as reduction in microbial growth by two fold microdilution method; format: functional
Staphylococcus aureus [3] = experiment: Antibacterial activity against Staphylococcus aureus ATCC 25923 assessed as reduction in microbial growth by two fold microdilution method; format: functional
Escherichia coli [4] = experiment: Antibacterial activity against Escherichia coli assessed as reduction in microbial growth by two fold microdilution method; format: functional
Klebsiella pneumoniae = experiment: Antibacterial activity against Klebsiella pneumonia assessed as reduction in microbial growth by two fold microdilution method; format: functional
Staphylococcus aureus [5] = experiment: Potency index, ratio of norfloxacin MIC to test compound MIC for antibacterial activity against methicillin-resistant Staphylococcus aureus assessed as reduction in microbial growth by two fold microdilution method; format: functional
Staphylococcus aureus [6] = experiment: Antibacterial activity against Staphylococcus aureus ATCC 29213 assessed as reduction in microbial growth by two fold microdilution method; format: functional
Staphylococcus aureus [7] = experiment: Antibacterial activity against Staphylococcus aureus assessed as reduction in microbial growth by two fold microdilution method; format: functional
Method in brief: (§1)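 MIC determined by the standard two-fold broth micro-dilution assay, with norfloxacin and ciprofloxacin as reference agents.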

Staphylococcus aureus [8] = experiment: Antibacterial activity against methicillin-resistant Staphylococcus aureus assessed as reduction in bacterial growth at 50 to 300 ug/ml measured after 14 passages; format: functional, organism-based; conditions: dose 50-300 µg/ml
Staphylococcus aureus [9] = experiment: Antibacterial activity against methicillin-resistant Staphylococcus aureus assessed as reduction in microbial growth by two fold microdilution method; format: functional; method in brief: as §1
Escherichia coli [10] = experiment: Antibacterial activity against Escherichia coli ATCC 25922 assessed as reduction in microbial growth by two fold microdilution method; format: functional
Enterococcus faecalis = experiment: Antibacterial activity against Enterococcus faecalis assessed as reduction in microbial growth by two fold microdilution method; format: functional

Row | SMILES | MIC (Pseudomonas aeruginosa [1]) | MIC (Pseudomonas aeruginosa [2]) | MIC (Acinetobacter baumannii) | MIC (Staphylococcus aureus [3]) | MIC (Escherichia coli [4]) | MIC (Klebsiella pneumoniae) | Ratio (Staphylococcus aureus [5]) | MIC (Staphylococcus aureus [6]) | MIC (Staphylococcus aureus [7]) | Activity (Staphylococcus aureus [8]) | MIC (Staphylococcus aureus [9]) | MIC (Escherichia coli [10]) | MIC (Enterococcus faecalis)
1 | CCn1cc(C(=O)O)c(=O)c2cc(F)c(N3CCN(C/C(=N\OC)c4nccs4)CC3)cc21 | 8 µg/mL | 0.25 µg/mL | 0.25 µg/mL | 0.5 µg/mL | 0.25 µg/mL | 256 µg/mL | 64 | 0.25 µg/mL | 2 µg/mL | inactive | 0.25 µg/mL | 256 µg/mL | 4 µg/mL
2 | CO/N=C(\CN1CCN(c2cc3c(cc2F)c(=O)c(C(=O)O)cn3C2CC2)CC1)c1nccs1 | 2 µg/mL | 0.25 µg/mL | 1 µg/mL | 0.25 µg/mL | 0.25 µg/mL | 256 µg/mL |  | 0.25 µg/mL | 0.25 µg/mL | inactive | 0.25 µg/mL | 256 µg/mL | 0.25 µg/mL
3 | CCn1cc(C(=O)O)c(=O)c2cc(F)c(N3CCNCC3)cc21 [NORFLOXACIN] | 8 µg/mL | 2 µg/mL | 2 µg/mL | 2 µg/mL | 16 µg/mL | 4 µg/mL |  | 2 µg/mL | 4 µg/mL |  | 16 µg/mL | 16 µg/mL | 4 µg/mL
4 | CC(C)(C)O/N=C(\CN1CCN(c2cc3c(cc2F)c(=O)c(C(=O)O)cn3C2CC2)CC1)c1nccs1 | 0.25 µg/mL | 0.25 µg/mL | 4 µg/mL | 1 µg/mL | 128 µg/mL | 64 µg/mL |  | 4 µg/mL | 4 µg/mL |  | 4 µg/mL | 1 µg/mL | 2 µg/mL
5 | O=C(O)c1cn(C2CC2)c2cc(N3CCN(C/C(=N\OCc4ccccc4)c4nccs4)CC3)c(F)cc2c1=O | 1 µg/mL | 0.25 µg/mL | 8 µg/mL | 1 µg/mL | 0.25 µg/mL | 256 µg/mL |  | 0.5 µg/mL | 0.25 µg/mL |  | 0.25 µg/mL | 256 µg/mL | 2 µg/mL
6 | CC(C)(C)O/N=C(\CN1CCN(c2c(F)cc3c(=O)c(C(=O)O)cn(C4CC4)c3c2Cl)CC1)c1nccs1 | 0.25 µg/mL | 0.25 µg/mL | 0.25 µg/mL | 0.5 µg/mL | 4 µg/mL | 256 µg/mL |  | 0.25 µg/mL | 0.25 µg/mL | inactive | 0.25 µg/mL | 0.25 µg/mL | 0.25 µg/mL
7 | CCO/N=C(\CN1CCN(c2c(F)cc3c(=O)c(C(=O)O)cn(C4CC4)c3c2Cl)CC1)c1nccs1 | 0.25 µg/mL | 0.25 µg/mL | 0.25 µg/mL | 0.5 µg/mL | 0.25 µg/mL | 256 µg/mL |  | 0.25 µg/mL | 0.25 µg/mL | inactive | 0.25 µg/mL | 256 µg/mL | 0.25 µg/mL
8 | CCn1cc(C(=O)O)c(=O)c2cc(F)c(N3CCN(C/C(=N\OC(C)(C)C)c4nccs4)CC3)cc21 | 1 µg/mL | 2 µg/mL | 16 µg/mL | 1 µg/mL | 1 µg/mL | 1 µg/mL | 64 | 16 µg/mL | 0.25 µg/mL |  | 0.25 µg/mL | 1 µg/mL | 0.25 µg/mL
9 | O=C(CN1CCN(c2cc3c(cc2F)c(=O)c(C(=O)O)cn3C2CC2)CC1)c1nccs1 | 1 µg/mL | 1 µg/mL | 2 µg/mL | 4 µg/mL | 4 µg/mL | 16 µg/mL |  | 2 µg/mL | 1 µg/mL |  | 16 µg/mL | 4 µg/mL | 8 µg/mL
10 | C=CCO/N=C(\CN1CCN(c2cc3c(cc2F)c(=O)c(C(=O)O)cn3C2CC2)CC1)c1nccs1 | 0.25 µg/mL | 0.25 µg/mL | 0.25 µg/mL | 0.25 µg/mL | 1 µg/mL | 0.25 µg/mL |  | 32 µg/mL | 0.25 µg/mL |  | 0.25 µg/mL | 0.5 µg/mL | 0.25 µg/mL
11 | CCO/N=C(\CN1CCN(c2cc3c(cc2F)c(=O)c(C(=O)O)cn3CC)CC1)c1nccs1 | 8 µg/mL | 0.25 µg/mL | 2 µg/mL | 0.5 µg/mL | 0.25 µg/mL | 256 µg/mL | 64 | 4 µg/mL | 8 µg/mL |  | 0.25 µg/mL | 256 µg/mL | 16 µg/mL
12 | O=C(O)c1cn(C2CC2)c2c(Cl)c(N3CCN(C/C(=N\OCc4ccccc4)c4nccs4)CC3)c(F)cc2c1=O | 0.25 µg/mL | 1 µg/mL | 0.25 µg/mL | 1 µg/mL | 0.25 µg/mL | 0.25 µg/mL |  | 2 µg/mL | 2 µg/mL |  | 0.25 µg/mL | 0.25 µg/mL | 0.25 µg/mL
13 | COC(=O)CO/N=C(\CN1CCN(c2c(F)cc3c(=O)c(C(=O)O)cn(C4CC4)c3c2Cl)CC1)c1nccs1 | 0.25 µg/mL | 0.25 µg/mL | 4 µg/mL | 0.25 µg/mL | 4 µg/mL | 256 µg/mL |  | 0.25 µg/mL | 0.25 µg/mL |  | 0.25 µg/mL | 0.5 µg/mL | 0.25 µg/mL
14 | CCO/N=C(\CN1CCN(c2cc3c(cc2F)c(=O)c(C(=O)O)cn3C2CC2)CC1)c1nccs1 | 0.25 µg/mL | 0.25 µg/mL | 1 µg/mL | 0.5 µg/mL | 2 µg/mL | 0.25 µg/mL |  | 4 µg/mL | 0.25 µg/mL |  | 0.25 µg/mL | 32 µg/mL | 0.25 µg/mL
15 | C=CCO/N=C(\CN1CCN(c2c(F)cc3c(=O)c(C(=O)O)cn(C4CC4)c3c2Cl)CC1)c1nccs1 | 0.25 µg/mL | 0.25 µg/mL | 0.25 µg/mL | 0.25 µg/mL | 0.25 µg/mL | 256 µg/mL |  | 0.5 µg/mL | 0.25 µg/mL |  | 0.25 µg/mL | 0.5 µg/mL | 0.25 µg/mL
16 | CCn1cc(C(=O)O)c(=O)c2cc(F)c(N3CCN(C/C(=N\OCC(=O)OC)c4nccs4)CC3)cc21 | 0.25 µg/mL | 0.25 µg/mL | 1 µg/mL | 0.25 µg/mL | 32 µg/mL | 256 µg/mL | 64 | 2 µg/mL | 4 µg/mL |  | 0.25 µg/mL | 0.25 µg/mL | 0.25 µg/mL
17 | C=CCO/N=C(\CN1CCN(c2cc3c(cc2F)c(=O)c(C(=O)O)cn3CC)CC1)c1nccs1 | 4 µg/mL | 0.25 µg/mL | 0.25 µg/mL | 0.5 µg/mL | 0.25 µg/mL | 256 µg/mL | 64 | 2 µg/mL | 0.25 µg/mL | inactive | 0.25 µg/mL | 0.5 µg/mL | 1 µg/mL
18 | CCn1cc(C(=O)O)c(=O)c2cc(F)c(N3CCN(C/C(=N\OCc4ccccc4)c4nccs4)CC3)cc21 | 1 µg/mL | 0.5 µg/mL | 1 µg/mL | 0.25 µg/mL | 0.5 µg/mL | 128 µg/mL | 64 | 256 µg/mL | 4 µg/mL |  | 0.25 µg/mL | 64 µg/mL | 0.25 µg/mL
19 | CO/N=C(\CN1CCN(c2c(F)cc3c(=O)c(C(=O)O)cn(C4CC4)c3c2Cl)CC1)c1nccs1 | 0.25 µg/mL | 1 µg/mL | 0.25 µg/mL | 0.5 µg/mL | 0.25 µg/mL | 0.25 µg/mL |  | 0.25 µg/mL | 0.25 µg/mL | inactive | 0.25 µg/mL | 0.25 µg/mL | 0.25 µg/mL
